Data: PMC8177775 (Cancer Science, 2021)
“And” between values parts separate entries of the source, which are not always exact repeats. Equal entries are not always repeated. “Also recorded” adds a separate entry of the source.

What was measured:
[1] = tested on: human osteosarcoma xenografts; details: human osteosarcoma xenografts in nude mice; cited from earlier work
[2] = Plasma pharmacokinetics of milademetan; format: in vivo, human; details: for AUC: AUCtau
[3] = tested on: six human cancer cell lines; details: cited from earlier work
[4] = tested on: solid tumors; test: Efficacy assessment by RECIST version 1.1; format: in vivo, human
How it was run: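 Adults with relapsed or refractory solid tumors took oral test compound (tosylate salt) QD on days 1–21 of 28-day cycles at 60, 90 or 120 mg. Response was assessed by RECIST 1.1 using CT and MRI every 8 weeks through cycle 8, then every 12 weeks. Minimum SD duration was 8 weeks after first dose. Summaries were descriptive over patients with efficacy data.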

[5] = tested on: macrophage inhibitory cytokine‐1 (MIC‐1) levels in serum; test: Serum MIC-1; format: in vivo, human
How it was run: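 Serum was drawn on cycle 1 day 1 before dosing and 6 h post dose, and on days 2, 8, 15 and 21, during oral QD dosing on days 1–21 at 60, 90 or 120 mg. MIC-1 (GDF-15) was quantified by quantitative sandwich ELISA for human GDF-15. Change from baseline was summarized by cohort using descriptive statistics.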

[6] = Day 21 of cycle 1, Cohort 2 (90 mg/d) (n = 9), oral QD, mean (SD)
[7] = human, plasma, po, 60 mg/d, Day 1 of cycle 1, Cohort 1 (60 mg/d) (n = 3), oral QD, mean (SD)
[8] = human, plasma, po, 60 mg/d, Day 21 of cycle 1, Cohort 1 (60 mg/d) (n = 2), oral QD, mean (SD)
[9] = human, plasma, po, 90 mg/d, Day 1 of cycle 1, Cohort 2 (90 mg/d) (n = 11), oral QD, mean (SD)

## CC1(C)CCC2(CC1)N[C@@H](C(=O)N[C@@H]1CC[C@@H](C(N)=O)OC1)[C@H](c1ccnc(Cl)c1F)[C@]21C(=O)Nc2cc(Cl)ccc21 [milademetan, Milademetan]
[1]
  Tumor growth of xenografts: suppresses tumor growth
[2]; 60 to 120 mg QD
  Plasma concentration versus dose: increased in a dose‐dependent manner; also recorded: dose‐dependent increase
[2]; Day 21 of cycle 1, Cohort 1 (60 mg/d) (n = 2), oral QD, mean (SD)
  Ctrough: 192 (29.7) ng/mL
[2]; [6]
  Accumulation rate: 1.65 (0.440)
  Ctrough: 389 (234) ng/mL
[2]; Day 21 of cycle 1, Cohort 3 (120 mg/d) (n = 1), oral QD, SD not calculated
  Ctrough: 552 (NC) ng/mL
[2]; dose range of 60 to 120 mg/day
  PK linearity: linear PK
[2]; human, plasma, oral, Mean t1/2, day 1, across 60- to 120-mg cohorts
  half-life: 15.1 to 17.9 h
[2]; human, plasma, oral, Mean t1/2, day 21, across 60- to 120-mg cohorts
  half-life: 18.1 to 26.1 h
[2]; human, plasma, oral, Median Tmax, all cohorts
  Tmax: ~3 h
[2]; human, plasma, po, 60 mg/d
  AUC(0-inf): 6320 ng·h/mL
[2]; [7]
  AUC: 4250 ng·h/mL
  Cmax: 429 ng/mL
[2]; [8]
  AUC: 7390 ng·h/mL
  Cmax: 625 ng/mL
[2]; human, plasma, po, 60 mg/d, Tmax, Day 1 of cycle 1, Cohort 1 (60 mg/d) (n = 3), oral QD, median (minimum, maximum)
  Tmax: 3 h
[2]; human, plasma, po, 60 mg/d, Tmax, Day 21 of cycle 1, Cohort 1 (60 mg/d) (n = 2), oral QD, median (minimum, maximum)
  Tmax: 2.48 h
[2]; human, plasma, po, 60 mg/d, t1/2, Day 1 of cycle 1, Cohort 1 (60 mg/d) (n = 3), oral QD, mean (SD)
  half-life: 15.1 h
[2]; human, plasma, po, 60 mg/d, t1/2, Day 21 of cycle 1, Cohort 1 (60 mg/d) (n = 2), oral QD, mean (SD)
  half-life: 18.1 h
[2]; [9]
  AUC: 8380 ng·h/mL
  Cmax: 692 ng/mL
[2]; human, plasma, po, 90 mg/d, Day 21 of cycle 1, Cohort 2 (90 mg/d) (n = 9), oral QD, mean (SD)
  Cmax: 995 ng/mL
[2]; human, plasma, po, 90 mg/d, Tmax, Day 1 of cycle 1, Cohort 2 (90 mg/d) (n = 11), oral QD, median (minimum, maximum)
  Tmax: 3 h
[2]; human, plasma, po, 90 mg/d, Tmax, Day 21 of cycle 1, Cohort 2 (90 mg/d) (n = 9), oral QD, median (minimum, maximum)
  Tmax: 3.02 h
[2]; human, plasma, po, 90 mg/d, t1/2, Day 1 of cycle 1, Cohort 2 (90 mg/d) (n = 11), oral QD, mean (SD)
  half-life: 15.4 h
[2]; human, plasma, po, 90 mg/d, t1/2, Day 21 of cycle 1, Cohort 2 (90 mg/d) (n = 9), oral QD, mean (SD)
  half-life: 20.9 h
[2]; human, plasma, po, 120 mg/d, Day 1 of cycle 1, Cohort 3 (120 mg/d) (n = 4), oral QD, mean (SD)
  Cmax: 1140 ng/mL
[2]; human, plasma, po, 120 mg/d, Tmax, Day 1 of cycle 1, Cohort 3 (120 mg/d) (n = 4), oral QD, median (minimum, maximum)
  Tmax: 3.01 h
[2]; human, plasma, po, 120 mg/d, Tmax, Day 21 of cycle 1, Cohort 3 (120 mg/d) (n = 1), oral QD, median (minimum, maximum)
  Tmax: 2.95 h
[2]; human, plasma, po, 120 mg/d, t1/2, Day 1 of cycle 1, Cohort 3 (120 mg/d) (n = 4), oral QD, mean (SD)
  half-life: 17.9 h
[2]; human, plasma, po, 120 mg/day
  AUC(0-t): 25600 ng·h/mL
[3]
  Growth of cancer cells harboring wild-type p53: inhibits the growth
[4]; 16 patients
  Complete or partial response: No patients achieved complete or partial response
[4]; Japanese patients with solid tumors
  Antitumor activity: modest antitumor activity
[4]; Total (n = 16)
  Disease control rate, percentage of patients (95% CI): 43.8%
  Progressive disease, percentage of patients (95% CI): 31.3%
  Stable disease, percentage of patients (95% CI): 43.8%
[4]; at 3 months
  PFS rate (95% CI): 56.8%
[4]; at 6, 9, and 12 months
  PFS rate (95% CI): 35.5%
[4]; efficacy analysis set, 17 patients
  Patients with a PFS event: Eight of the 17 patients
[4]; including censored patients
  Median (minimum, maximum) PFS: 15.29 (0.1, 202.1) weeks and 15.3 (0.1+, 202.1+) weeks
  Median (range) duration of stable disease: 55.4 (7.3‐202.1) weeks and 55.4 (7.3+, 202.1+) weeks
[4]; one patient in the 60-mg cohort with SD as best response
  PFS of one patient: 202.1 weeks
[5]; 60-mg cohort
  Increase of MIC-1 levels from baseline to day 21, mean (SD): 2175.7 (1677.40) pg/mL
[5]; 90-mg cohort
  Increase of MIC-1 levels from baseline to day 21, mean (SD): 9514.5 (6812.78) pg/mL
[5]; 120-mg cohort
  Increase of MIC-1 levels from baseline to day 21, mean (SD): 7930.5 (7636.72) pg/mL
[5]; all cohorts
  Mean MIC-1 levels after administration: increased from baseline in all cohorts
